ChEMBL document CHEMBL2440062, “New nucleotide-competitive non-nucleoside inhibitors of terminal deoxynucleotidyl transferase: discovery, characterization, and crystal structure in complex with the target” (J Med Chem, 2013)

Tested on: HeLa
Test: Cytotoxicity against TdT-deficient human HeLa cells assessed as growth inhibition after 24 to 48 hrs by MTT assay
Assay type: cell-based
In short: (§1)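 MOLT-4 cells were grown in RPMI-1640 and HeLa cells in DMEM, with 10% FCS at 37 °C. Cells were seeded at 10^5 per well, given 24 h to attach, then exposed to compounds (0.1–100 range) for 24 or 48 h. MTT at 1 mg/mL was added for 2 h at 37 °C, formazan was dissolved in DMSO, and absorbance read at 550 nm versus 0.5% DMSO vehicle. IC50 was obtained by regression, in triplicate.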

| SMILES | IC50 |
| --- | --- |
| N#Cc1ccc(C(=O)c2c[nH]c(/C=C/C(=O)CC(=O)C(=O)O)c2)cc1 | > 40 µM |

Tested on: MOLT-4
Test: Cytotoxicity against human MOLT4 cells overexpressing TdT assessed as growth inhibition after 24 to 48 hrs by MTT assay
Assay type: functional, cell-based
In short: as §1

| SMILES | IC50 |
| --- | --- |
| N#Cc1ccc(C(=O)c2c[nH]c(/C=C/C(=O)CC(=O)C(=O)O)c2)cc1 | > 40 µM |

Target: DNA polymerase beta (Homo sapiens, UniProt P06746)
Test: Inhibition of human recombinant DNA polymerase beta

| SMILES | IC50 |
| --- | --- |
| C/C=C/Cn1cc(/C=C/C(=O)CC(=O)C(=O)OCC)c2ccccc21 | > 40 µM |
| C/C=C/n1cc(/C=C/C(=O)CC(=O)C(=O)OCC)c2ccccc21 | > 40 µM |
| CCOC(=O)C(=O)CC(=O)/C=C/c1cn(CCC(C)C)c2ccccc12 | > 40 µM |
| CCOC(=O)C(=O)CC(=O)/C=C/c1cc(C(=O)c2ccccc2)cn1Cc1ccc(F)cc1 | > 40 µM |
| C=C(C)Cn1cc(/C=C/C(=O)CC(=O)C(=O)OCC)c2ccccc21 | > 40 µM |
| CCOC(=O)C(=O)CC(=O)/C=C/c1cn(Cc2ccc(F)cc2)c2ccccc12 | > 40 µM |
| CCOC(=O)C(=O)CC(=O)/C=C/c1cc(C(=O)c2ccccc2)cn1Cc1ccc(C#N)cc1 | > 40 µM |
| CCOC(=O)C(=O)CC(=O)/C=C/c1cn(CC(=O)N(C)C)c2ccccc12 | > 40 µM |
| CCOC(=O)C(=O)CC(=O)/C=C/c1cn(CC(=O)N2CCOCC2)c2ccccc12 | > 40 µM |
| CCOC(=O)C(=O)CC(=O)/C=C/c1cn(Cc2ccc(OC)cc2)c2ccccc12 | > 40 µM |
| CCCn1cc(/C=C/C(=O)CC(=O)C(=O)OCC)c2ccccc21 | > 40 µM |
| CCOC(=O)C(=O)CC(=O)/C=C/c1cn(Cc2ccc(O)cc2)c2ccccc12 | > 40 µM |
| N#Cc1ccc(C(=O)c2c[nH]c(/C=C/C(=O)CC(=O)C(=O)O)c2)cc1 | > 40 µM |
| CCOC(=O)C(=O)CC(=O)/C=C/c1cn(-c2ccc(O)cc2)c2ccccc12 | > 40 µM |
| CCOC(=O)C(=O)CC(=O)/C=C/c1cn(Cc2ccc(Cl)cc2)c2ccccc12 | > 40 µM |
| CCOC(=O)C(=O)CC(=O)/C=C/c1cc(C(=O)c2ccccc2)cn1Cc1ccccc1 | > 40 µM |
| CCOC(=O)C(=O)CC(=O)/C=C/c1cn(-c2ccc(Cl)cc2)c2ccccc12 | > 40 µM |
| CCCCn1cc(/C=C/C(=O)CC(=O)C(=O)OCC)c2ccccc21 | > 40 µM |
| CCOC(=O)C(=O)CC(=O)/C=C/c1cn(Cc2ccc(C#N)cc2)c2ccccc12 | > 40 µM |
| CCOC(=O)C(=O)CC(=O)/C=C/c1cn(C=C(C)C)c2ccccc12 | > 40 µM |

Target: T1, DNA polymerase lambda (Homo sapiens) (UniProt Q9UGP5)
T1 sequence (whole entry): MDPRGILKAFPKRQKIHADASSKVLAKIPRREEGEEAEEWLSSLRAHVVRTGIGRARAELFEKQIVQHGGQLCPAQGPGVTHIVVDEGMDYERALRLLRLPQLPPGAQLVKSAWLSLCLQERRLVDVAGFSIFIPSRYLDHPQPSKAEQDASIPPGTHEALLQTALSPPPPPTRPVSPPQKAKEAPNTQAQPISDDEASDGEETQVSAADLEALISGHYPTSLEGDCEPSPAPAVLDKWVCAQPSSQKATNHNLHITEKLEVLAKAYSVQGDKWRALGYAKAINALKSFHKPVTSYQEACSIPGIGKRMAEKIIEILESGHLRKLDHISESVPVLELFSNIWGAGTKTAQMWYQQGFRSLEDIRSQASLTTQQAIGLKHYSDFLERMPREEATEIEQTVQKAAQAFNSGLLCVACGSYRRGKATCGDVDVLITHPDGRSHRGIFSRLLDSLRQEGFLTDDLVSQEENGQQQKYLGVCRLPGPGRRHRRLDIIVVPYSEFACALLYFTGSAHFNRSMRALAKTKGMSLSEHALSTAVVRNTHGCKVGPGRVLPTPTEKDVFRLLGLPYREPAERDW
Test: Inhibition of human recombinant full length DNA polymerase lambda TdT-like activity using [3H]dNTP as substrate after 10 mins by scintillation counting analysis
In short: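 Full-length recombinant human pol λ (>90% pure) was tested for template-independent activity. Acid-insoluble radioactivity was counted, and ID50 came from dose–response fitting.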

| SMILES | ID50 |
| --- | --- |
| C/C=C/Cn1cc(/C=C/C(=O)CC(=O)C(=O)OCC)c2ccccc21 | > 40 µM |
| C/C=C/n1cc(/C=C/C(=O)CC(=O)C(=O)OCC)c2ccccc21 | > 40 µM |
| CCOC(=O)C(=O)CC(=O)/C=C/c1cn(CCC(C)C)c2ccccc12 | > 40 µM |
| CCOC(=O)C(=O)CC(=O)/C=C/c1cc(C(=O)c2ccccc2)cn1Cc1ccc(F)cc1 | > 40 µM |
| C=C(C)Cn1cc(/C=C/C(=O)CC(=O)C(=O)OCC)c2ccccc21 | > 40 µM |
| CCOC(=O)C(=O)CC(=O)/C=C/c1cn(Cc2ccc(F)cc2)c2ccccc12 | > 40 µM |
| CCOC(=O)C(=O)CC(=O)/C=C/c1cc(C(=O)c2ccccc2)cn1Cc1ccc(C#N)cc1 | > 40 µM |
| CCOC(=O)C(=O)CC(=O)/C=C/c1cn(CC(=O)N(C)C)c2ccccc12 | > 40 µM |
| CCOC(=O)C(=O)CC(=O)/C=C/c1cn(CC(=O)N2CCOCC2)c2ccccc12 | > 40 µM |
| CCOC(=O)C(=O)CC(=O)/C=C/c1cn(Cc2ccc(OC)cc2)c2ccccc12 | > 40 µM |
| CCCn1cc(/C=C/C(=O)CC(=O)C(=O)OCC)c2ccccc21 | > 40 µM |
| CCOC(=O)C(=O)CC(=O)/C=C/c1cn(-c2ccccc2)c2ccccc12 | > 40 µM |
| CCOC(=O)C(=O)CC(=O)/C=C/c1cn(Cc2ccc(O)cc2)c2ccccc12 | > 40 µM |
| N#Cc1ccc(C(=O)c2c[nH]c(/C=C/C(=O)CC(=O)C(=O)O)c2)cc1 | 40 µM |
| CCOC(=O)C(=O)CC(=O)/C=C/c1cn(-c2ccc(O)cc2)c2ccccc12 | > 40 µM |
| CCOC(=O)C(=O)CC(=O)/C=C/c1cn(Cc2ccc(Cl)cc2)c2ccccc12 | > 40 µM |
| CCOC(=O)C(=O)CC(=O)/C=C/c1cc(C(=O)c2ccccc2)cn1Cc1ccccc1 | > 40 µM |
| CCOC(=O)C(=O)CC(=O)/C=C/c1cn(-c2ccc(Cl)cc2)c2ccccc12 | > 40 µM |
| CCCCn1cc(/C=C/C(=O)CC(=O)C(=O)OCC)c2ccccc21 | > 40 µM |
| CCOC(=O)C(=O)CC(=O)/C=C/c1cn(Cc2ccc(C#N)cc2)c2ccccc12 | > 40 µM |
| CCOC(=O)C(=O)CC(=O)/C=C/c1cn(C=C(C)C)c2ccccc12 | > 40 µM |

Target: T1, DNA polymerase lambda (Homo sapiens)
Test: Inhibition of human recombinant full length DNA polymerase lambda using [3H]dTTP as substrate and 10 poly(dA)/oligo(dT) as template-primer after 15 mins by scintillation counting analysis
In short: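 Recombinant full-length human pol λ at 50 nM was assayed with 0.2 μM poly(dA)/oligo(dT)10:1 (3′-OH ends) and 5 μM [3H]dTTP (5 Ci/mmol). Incubation was 15 min at 37 °C. TCA precipitates were scintillation counted.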

| SMILES | ID50 |
| --- | --- |
| C/C=C/Cn1cc(/C=C/C(=O)CC(=O)C(=O)OCC)c2ccccc21 | > 40 µM |
| C/C=C/n1cc(/C=C/C(=O)CC(=O)C(=O)OCC)c2ccccc21 | > 40 µM |
| CCOC(=O)C(=O)CC(=O)/C=C/c1cn(CCC(C)C)c2ccccc12 | > 40 µM |
| CCOC(=O)C(=O)CC(=O)/C=C/c1cc(C(=O)c2ccccc2)cn1Cc1ccc(F)cc1 | > 40 µM |
| C=C(C)Cn1cc(/C=C/C(=O)CC(=O)C(=O)OCC)c2ccccc21 | > 40 µM |
| CCOC(=O)C(=O)CC(=O)/C=C/c1cn(Cc2ccc(F)cc2)c2ccccc12 | > 40 µM |
| CCOC(=O)C(=O)CC(=O)/C=C/c1cc(C(=O)c2ccccc2)cn1Cc1ccc(C#N)cc1 | > 40 µM |
| CCOC(=O)C(=O)CC(=O)/C=C/c1cn(CC(=O)N(C)C)c2ccccc12 | > 40 µM |
| CCOC(=O)C(=O)CC(=O)/C=C/c1cn(CC(=O)N2CCOCC2)c2ccccc12 | > 40 µM |
| CCOC(=O)C(=O)CC(=O)/C=C/c1cn(Cc2ccc(OC)cc2)c2ccccc12 | > 40 µM |
| CCCn1cc(/C=C/C(=O)CC(=O)C(=O)OCC)c2ccccc21 | > 40 µM |
| CCOC(=O)C(=O)CC(=O)/C=C/c1cn(-c2ccccc2)c2ccccc12 | > 40 µM |
| CCOC(=O)C(=O)CC(=O)/C=C/c1cn(Cc2ccc(O)cc2)c2ccccc12 | > 40 µM |
| N#Cc1ccc(C(=O)c2c[nH]c(/C=C/C(=O)CC(=O)C(=O)O)c2)cc1 | > 40 µM |
| CCOC(=O)C(=O)CC(=O)/C=C/c1cn(-c2ccc(O)cc2)c2ccccc12 | > 40 µM |
| CCOC(=O)C(=O)CC(=O)/C=C/c1cn(Cc2ccc(Cl)cc2)c2ccccc12 | > 40 µM |
| CCOC(=O)C(=O)CC(=O)/C=C/c1cc(C(=O)c2ccccc2)cn1Cc1ccccc1 | > 40 µM |
| CCOC(=O)C(=O)CC(=O)/C=C/c1cn(-c2ccc(Cl)cc2)c2ccccc12 | 6 µM |
| CCCCn1cc(/C=C/C(=O)CC(=O)C(=O)OCC)c2ccccc21 | > 40 µM |
| CCOC(=O)C(=O)CC(=O)/C=C/c1cn(Cc2ccc(C#N)cc2)c2ccccc12 | > 40 µM |
| CCOC(=O)C(=O)CC(=O)/C=C/c1cn(C=C(C)C)c2ccccc12 | > 40 µM |

Target: DNA nucleotidylexotransferase (Homo sapiens, UniProt P04053)
Test: Inhibition of human recombinant TdT using [3H]dNTP as substrate after 10 mins by scintillation counting analysis
In short: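 TdT was from Trevigen. TCA-precipitated radioactivity was counted. ID50 came from dose–response fitting. For kinetics, DNA or dNTP was varied at increasing inhibitor, and Ki was obtained via Cheng–Prusoff for a competitive model.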

Chain of DNA nucleotidylexotransferase (P04053 whole entry): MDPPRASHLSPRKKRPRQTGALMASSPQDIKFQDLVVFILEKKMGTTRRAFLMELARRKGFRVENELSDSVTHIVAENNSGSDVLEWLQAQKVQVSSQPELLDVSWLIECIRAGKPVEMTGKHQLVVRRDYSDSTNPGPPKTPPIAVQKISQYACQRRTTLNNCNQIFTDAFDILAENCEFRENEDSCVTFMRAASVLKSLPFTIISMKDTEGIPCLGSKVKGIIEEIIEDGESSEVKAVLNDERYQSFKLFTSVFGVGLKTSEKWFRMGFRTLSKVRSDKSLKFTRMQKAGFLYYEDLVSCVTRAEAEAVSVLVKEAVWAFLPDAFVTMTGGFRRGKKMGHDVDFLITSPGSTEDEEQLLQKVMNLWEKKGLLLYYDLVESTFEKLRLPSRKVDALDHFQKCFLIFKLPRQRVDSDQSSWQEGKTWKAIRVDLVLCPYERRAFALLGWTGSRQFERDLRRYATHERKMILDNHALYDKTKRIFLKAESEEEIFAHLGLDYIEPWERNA

| SMILES | ID50 |
| --- | --- |
| C/C=C/Cn1cc(/C=C/C(=O)CC(=O)C(=O)OCC)c2ccccc21 | > 40 µM |
| C/C=C/n1cc(/C=C/C(=O)CC(=O)C(=O)OCC)c2ccccc21 | > 40 µM |
| CCOC(=O)C(=O)CC(=O)/C=C/c1cn(CCC(C)C)c2ccccc12 | > 40 µM |
| CCOC(=O)C(=O)CC(=O)/C=C/c1cc(C(=O)c2ccccc2)cn1Cc1ccc(F)cc1 | > 40 µM |
| C=C(C)Cn1cc(/C=C/C(=O)CC(=O)C(=O)OCC)c2ccccc21 | > 40 µM |
| CCOC(=O)C(=O)CC(=O)/C=C/c1cn(Cc2ccc(F)cc2)c2ccccc12 | > 40 µM |
| CCOC(=O)C(=O)CC(=O)/C=C/c1cc(C(=O)c2ccccc2)cn1Cc1ccc(C#N)cc1 | > 40 µM |
| CCOC(=O)C(=O)CC(=O)/C=C/c1cn(CC(=O)N(C)C)c2ccccc12 | > 40 µM |
| CCOC(=O)C(=O)CC(=O)/C=C/c1cn(CC(=O)N2CCOCC2)c2ccccc12 | > 40 µM |
| CCOC(=O)C(=O)CC(=O)/C=C/c1cn(Cc2ccc(OC)cc2)c2ccccc12 | > 40 µM |
| CCCn1cc(/C=C/C(=O)CC(=O)C(=O)OCC)c2ccccc21 | > 40 µM |
| CCOC(=O)C(=O)CC(=O)/C=C/c1cn(-c2ccccc2)c2ccccc12 | > 40 µM |
| CCOC(=O)C(=O)CC(=O)/C=C/c1cn(Cc2ccc(O)cc2)c2ccccc12 | 40 µM |
| N#Cc1ccc(C(=O)c2c[nH]c(/C=C/C(=O)CC(=O)C(=O)O)c2)cc1 | 1.1 µM |
| CCOC(=O)C(=O)CC(=O)/C=C/c1cn(-c2ccc(O)cc2)c2ccccc12 | > 40 µM |
| CCOC(=O)C(=O)CC(=O)/C=C/c1cn(Cc2ccc(Cl)cc2)c2ccccc12 | 40 µM |
| CCOC(=O)C(=O)CC(=O)/C=C/c1cc(C(=O)c2ccccc2)cn1Cc1ccccc1 | > 40 µM |
| CCOC(=O)C(=O)CC(=O)/C=C/c1cn(-c2ccc(Cl)cc2)c2ccccc12 | > 40 µM |
| CCCCn1cc(/C=C/C(=O)CC(=O)C(=O)OCC)c2ccccc21 | > 40 µM |
| CCOC(=O)C(=O)CC(=O)/C=C/c1cn(Cc2ccc(C#N)cc2)c2ccccc12 | > 40 µM |
| CCOC(=O)C(=O)CC(=O)/C=C/c1cn(C=C(C)C)c2ccccc12 | > 40 µM |
